# According to ChEMBL document CHEMBL4699489, “Optimized Opioid-Neurotensin Multitarget Peptides: From Design to Structure-Activity Relationship Studies” (J Med Chem, 2020):
# The source made the active and inactive calls. Numbered stars: 1 amine (or outer) side, 2 acyl side, 3 side chain; on linkers, the order of the positions; unused ones are H or OH. Square brackets hold non-standard residues; d marks the D form. Peptide text beside a SMILES is read from it. X1 = O=C1[C@@H](N[*:1])Cc2ccccc2CN1CCC(=O)[*:2]; X2 = O=C([C@@H]1Cc2cc(O)ccc2CN1[*:1])[*:2]; Dmt = Cc1cc(O)cc(C)c1C[C@H](N)C(=O)O; β3hR = N=C(N)NCCC[C@H](N)CC(=O)O; Tle = CC(C)(C)[C@H](N)C(=O)O
# How the values were obtained:
# Mu-type opioid receptor [1] = molecular target: T1, Mu-type opioid receptor (Homo sapiens, UniProt P35372); assay: Displacement of [3H]-DAMGO from recombinant human mu opioid receptor expressed in CHO cell membrane incubated for 60 mins by liquid scintillation counting method; format: cell membranes
# T1 sequence (P35372 whole entry): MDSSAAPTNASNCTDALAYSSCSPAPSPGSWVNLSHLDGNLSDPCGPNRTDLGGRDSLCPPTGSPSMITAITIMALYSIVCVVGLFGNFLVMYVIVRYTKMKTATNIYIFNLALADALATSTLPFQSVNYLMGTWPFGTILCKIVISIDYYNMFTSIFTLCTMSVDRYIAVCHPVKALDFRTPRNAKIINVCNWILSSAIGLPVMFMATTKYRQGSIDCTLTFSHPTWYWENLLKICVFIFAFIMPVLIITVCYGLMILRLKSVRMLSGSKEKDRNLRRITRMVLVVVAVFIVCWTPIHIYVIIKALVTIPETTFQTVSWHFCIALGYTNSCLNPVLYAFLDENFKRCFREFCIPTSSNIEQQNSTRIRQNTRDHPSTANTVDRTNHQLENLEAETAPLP
# Method in brief: (§1)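 Membranes from CHO-hMOR, -hDOR or -hKOR cells, homogenized and washed in 50 mM Tris-HCl pH 7.4. Membranes (15–20 μg) incubated with [3H]DAMGO (MOR), [3H]diprenorphine (DOR) or [3H]U69,593 (KOR) plus graded peptide, 60 min at 25 °C. Nonspecific binding with 1–10 μM of the unlabelled ligand. GF/C filtration, scintillation counting. Ki by Cheng–Prusoff. Duplicate, three independent experiments.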
# [2] = molecular target: T2, Delta-type opioid receptor (Homo sapiens, UniProt P41143); assay: Displacement of [3H]-Diprenorphine from recombinant human delta opioid receptor expressed in CHO cell membrane incubated for 60 mins by liquid scintillation counting method; format: cell membranes; method in brief: as §1
# T2 sequence (P41143 whole entry): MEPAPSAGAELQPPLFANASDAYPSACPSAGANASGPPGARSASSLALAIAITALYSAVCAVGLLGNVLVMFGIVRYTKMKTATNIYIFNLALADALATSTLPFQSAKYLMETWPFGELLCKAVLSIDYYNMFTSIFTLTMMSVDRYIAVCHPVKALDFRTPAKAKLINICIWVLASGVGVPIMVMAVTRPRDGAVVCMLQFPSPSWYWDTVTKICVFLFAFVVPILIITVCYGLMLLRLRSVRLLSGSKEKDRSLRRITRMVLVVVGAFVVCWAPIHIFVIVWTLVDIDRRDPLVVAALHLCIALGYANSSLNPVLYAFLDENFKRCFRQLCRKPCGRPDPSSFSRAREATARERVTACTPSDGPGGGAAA
# [3] = molecular target: T3, Kappa-type opioid receptor (Homo sapiens, UniProt P41145); assay: Displacement of [3H]-U69593 from recombinant human kappa opioid receptor expressed in CHO cell membrane incubated for 60 mins by liquid scintillation counting method; format: cell membranes; method in brief: as §1
# T3 sequence (P41145 whole entry): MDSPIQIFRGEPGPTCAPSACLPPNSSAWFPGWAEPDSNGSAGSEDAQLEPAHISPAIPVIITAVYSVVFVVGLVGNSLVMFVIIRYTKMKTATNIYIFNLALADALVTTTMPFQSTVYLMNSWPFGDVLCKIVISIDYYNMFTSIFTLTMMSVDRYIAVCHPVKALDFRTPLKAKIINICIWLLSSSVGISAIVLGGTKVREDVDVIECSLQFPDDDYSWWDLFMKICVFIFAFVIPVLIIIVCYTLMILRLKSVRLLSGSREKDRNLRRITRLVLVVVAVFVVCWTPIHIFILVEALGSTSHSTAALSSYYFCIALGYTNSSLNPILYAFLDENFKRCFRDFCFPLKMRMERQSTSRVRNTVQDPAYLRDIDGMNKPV
# Mu-type opioid receptor [4] = molecular target: T1, Mu-type opioid receptor; assay: Agonist activity at human MOR expressed in CHO cell membranes assessed as stimulation of [35S]-GTPgammaS binding incubated for 1 hr by liquid scintillation counting assay relative to DAMGO; format: functional; conditions: time 60.0 min
# Method in brief: (§2)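 Membranes from CHO cells stably expressing hMOR, hDOR or hKOR, prepared in 20 mM HEPES, 10 mM MgCl2, 100 mM NaCl, pH 7.4. Membranes (5–10 μg) incubated with 0.05 nM [35S]GTPγS, 10 μM GDP and graded peptide concentrations, 60 min at 25 °C. Nonspecific binding with 10 μM GTPγS, basal without ligand. GF/B filtration, scintillation counting. EC50 and Emax by nonlinear regression; Emax relative to DAMGO, DPDPE or U69,593. Duplicate, three independent experiments.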
# Mu-type opioid receptor [5] = molecular target: T1, Mu-type opioid receptor; assay: Agonist activity at human MOR expressed in human U2OS cells assessed as increase in beta arrestin2 recruitment incubated for 90 mins by pathhunter beta-arrestin assay; format: cell-based
# Method in brief: (§3)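 U2OS cells stably coexpressing hMOR and enzyme acceptor-tagged β-arrestin-2, seeded at 5000 cells/well and kept 24 h at 37 °C. Graded peptide concentrations in PBS added for 90 min at 37 °C, then detection mix for 60 min at room temperature. Chemiluminescence read-out. EC50 and Emax (relative to DAMGO) by nonlinear regression. Duplicate, three independent experiments.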
# Mu-type opioid receptor [6] = molecular target: T1, Mu-type opioid receptor; assay: Agonist activity at human MOR expressed in human U2OS cells assessed as increase in beta arrestin2 recruitment incubated for 90 mins by pathhunter beta-arrestin assay relative to DAMGO; format: cell-based; conditions: filed as partial agonist; method in brief: as §3
# [7] = molecular target: T2, Delta-type opioid receptor; assay: Agonist activity at human DOR stably expressed in CHO cell membranes assessed as stimulation of [35S]-GTPgammaS binding incubated for 1 hr by liquid scintillation counting assay; format: functional; method in brief: as §2
# [8] = molecular target: T2, Delta-type opioid receptor; assay: Agonist activity at human DOR stably expressed in CHO cell membranes assessed as stimulation of [35S]-GTPgammaS binding incubated for 1 hr by liquid scintillation counting assay relative to DPDPE; format: functional; conditions: time 60.0 min; method in brief: as §2
# [9] = molecular target: T3, Kappa-type opioid receptor; assay: Agonist activity at human KOR stably expressed in CHO cell membranes assessed as stimulation of [35S]-GTPgammaS binding incubated for 1 hr by liquid scintillation counting assay; format: functional; method in brief: as §2
# Mus musculus [10] = assay: Antinociceptive activity in CD-1 mouse model of thermal-induced nociception assessed as increase in tail withdrawal latency 1.82 umol/kg, sc measured after 2 to 24 hrs by tail-flick test; format: functional, organism-based; conditions: dose 1.82 µmol/kg, time hrs 2-24
# Method in brief: (§4)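 Male CD-1 mice, 30–35 g, 8 weeks old, 5–6 per group, each mouse tested once. Peptide or saline given sc. Radiant-heat tail-flick latency measured before dosing and at 15 min, 30 min, hourly to 8 h, and at 24 h, with a 10 s cutoff. %MPE = [(test latency − basal latency)/(cutoff − basal latency)] × 100. Two-way ANOVA with Bonferroni post hoc test, P < 0.05.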
# Mus musculus [11] = assay: Antinociceptive activity in CD-1 mouse model of thermal-induced nociception assessed as maximum possible effect at 1.82 umol/kg, sc measured at 1 hr by tail-flick test; format: functional; conditions: dose 1.82 µmol/kg
# [12] = molecular target: T4, Neurotensin receptor type 1 (Homo sapiens, UniProt P30989); assay: Displacement of [125I]-neurotensin from human recombinant NTS1 stably expressed in CHO-K1 cell membranes incubated for 60 mins by gamma counter method
# T4 sequence (P30989 whole entry): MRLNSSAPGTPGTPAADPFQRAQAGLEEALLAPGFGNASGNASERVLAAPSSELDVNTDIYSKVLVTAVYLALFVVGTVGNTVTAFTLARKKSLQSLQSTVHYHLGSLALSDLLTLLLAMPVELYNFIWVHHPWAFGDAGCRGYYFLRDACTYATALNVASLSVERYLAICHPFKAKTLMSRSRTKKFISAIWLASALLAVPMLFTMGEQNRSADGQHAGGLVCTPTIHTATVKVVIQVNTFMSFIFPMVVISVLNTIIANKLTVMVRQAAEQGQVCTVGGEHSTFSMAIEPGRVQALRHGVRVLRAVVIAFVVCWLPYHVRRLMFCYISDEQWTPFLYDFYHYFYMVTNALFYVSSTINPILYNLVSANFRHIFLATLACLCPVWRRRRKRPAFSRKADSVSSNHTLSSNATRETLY
# [13] = molecular target: Neurotensin receptor type 2 (Homo sapiens, UniProt O95665); assay: Displacement of [125I]-neurotensin from human recombinant NTS2 stably expressed in human 1321N1 cell membranes incubated for 60 mins by gamma counter method
# Chain of Neurotensin receptor type 2 (O95665 whole entry): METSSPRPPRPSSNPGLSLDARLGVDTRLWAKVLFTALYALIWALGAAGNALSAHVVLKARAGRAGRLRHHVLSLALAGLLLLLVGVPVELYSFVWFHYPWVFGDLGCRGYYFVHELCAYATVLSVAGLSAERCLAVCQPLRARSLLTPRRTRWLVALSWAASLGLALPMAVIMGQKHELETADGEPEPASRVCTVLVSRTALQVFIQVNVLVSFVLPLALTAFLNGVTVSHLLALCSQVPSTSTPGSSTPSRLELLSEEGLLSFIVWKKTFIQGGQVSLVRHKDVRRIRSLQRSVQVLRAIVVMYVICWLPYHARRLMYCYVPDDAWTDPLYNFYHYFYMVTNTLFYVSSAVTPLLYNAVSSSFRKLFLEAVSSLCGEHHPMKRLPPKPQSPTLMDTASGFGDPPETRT
# Mu-type opioid receptor [14] = molecular target: T1, Mu-type opioid receptor; assay: Agonist activity at human MOR stably expressed in CHO cell membranes assessed as stimulation of [35S]-GTPgammaS binding incubated for 1 hr by liquid scintillation counting assay; format: functional; method in brief: as §2
# [15] = molecular target: T3, Kappa-type opioid receptor; assay: Agonist activity at human KOR stably expressed in CHO cell membranes assessed as stimulation of [35S]-GTPgammaS binding incubated for 1 hr by liquid scintillation counting assay relative to U69593; format: functional; conditions: time 60.0 min; method in brief: as §2
# [16] = molecular target: T4, Neurotensin receptor type 1; assay: Agonist activity at human NTS1 expressed in HEK293 cells co-expressing Galphaq/RlucII/GFP10-Ggamma1/Gbeta1 assessed as increase in Galphaq activation incubated for 10 mins in presence of coelenterazine 400A by BRET assay; format: cell-based
# [17] = molecular target: T4, Neurotensin receptor type 1; assay: Agonist activity at human NTS1 expressed in HEK293 cells co-expressing Galphaq/RlucII/GFP10-Ggamma1/Gbeta1 assessed as increase in Gq activation incubated for 10 mins in presence of coelenterazine 400A by BRET assay relative to NT (8-13); format: cell-based
# Mus musculus [18] = assay: Antinociceptive activity in CD-1 mouse model of thermal-induced nociception assessed as maximum possible effect at 5.52 umol/kg, sc measured at 1 hr interval for 2 to 3 hrs by tail-flick test; format: functional; conditions: dose 5.52 µmol/kg; time hrs 2-3; method in brief: as §4
# Mus musculus [19] = assay: Antinociceptive activity in CD-1 mouse model of thermal-induced nociception assessed as increase in tail withdrawal latency at 5.52 umol/kg, sc measured after 3 hrs by tail-flick test; format: functional, organism-based; conditions: dose 5.52 µmol/kg, time hrs >=3; method in brief: as §4
# Mu-type opioid receptor [20] = molecular target: T1, Mu-type opioid receptor; assay: Potency index, ratio of PK20 Ki to test compound Ki for displacement of [3H]-DAMGO from recombinant human mu opioid receptor expressed in CHO cell membranes
# [21] = molecular target: T4, Neurotensin receptor type 1; assay: […], ratio of compound EC50 to NT(8-13) EC50 for agonist activity at human NTS1 expressed in HEK293 cells co-expressing Galphaq/RlucII/GFP10-Ggamma1/Gbeta1 assessed as increase in Gq activation incubated for 10 mins in presence of coelenterazine 400A by measuring fold value by BRET assay; format: cell-based; conditions: hek293, 10 min
# Mus musculus [22] = assay: Antinociceptive activity in CD-1 mouse model of thermal-induced nociception assessed as increase in tail withdrawal latency at 2.64 umol/kg, sc measured up to 8 hrs by tail-flick test; format: functional, organism-based; conditions: dose 2.64 µmol/kg, time hrs <=8; method in brief: as §4
# Mus musculus [23] = assay: Antinociceptive activity in CD-1 mouse model of thermal-induced nociception assessed as maximum possible effect at 2.64 uM/kg, sc measured at 1 hr interval for 2 to 7 hrs by tail-flick test; format: functional; conditions: dose 2.64 µmol/kg; time hrs 2-7; method in brief: as §4
SMILES,Ki (Mu-type opioid receptor [1]) [nM],Ki [2] [nM],Ki [3] [nM],Emax (Mu-type opioid receptor [4]; filed as agonist) [%],EC50 (Mu-type opioid receptor [5]) [nM],Emax (Mu-type opioid receptor [6]) [%],EC50 [7] [nM],Emax ([8]; filed as agonist) [%],EC50 [9] [nM],Ki [12] [nM],Ki [13] [nM],EC50 (Mu-type opioid receptor [14]) [nM],Emax ([15]; filed as partial agonist) [%],EC50 [16] [nM],Emax [17] [%],also measured
Cc1cc(O)cc(C)c1C[C@H](N)C(=O)N[C@H](CCCNC(=N)N)C(=O)N[C@H]1Cc2ccccc2CN(CCC(N)=O)C1=O,0.14,1.51,16.6,100,5.53,107,1.27,104,> 10000,–,–,–,–,–,–,Activity (Mus musculus [10]): inactive; MPE (Mus musculus [11]): 80%
Cc1cc(O)cc(C)c1C[C@H](N)C(=O)N[C@H](CCCCN)C(=O)N[C@@H](Cc1ccccc1)C(=O)N[C@@H](Cc1ccccc1)C(=O)N[C@@H](CCCCN)C(=O)N[C@@H](CCCCN)C(=O)N1CCC[C@H]1C(=O)N[C@@H](Cc1ccccc1)C(=O)N[C@H](C(=O)N[C@@H](CC(C)C)C(=O)O)C(C)(C)C (H-[Dmt][dK]FFKKPF[Tle]L-OH),4.13,46.4,33.5,–,956,69,479,–,47.1,188,29.5,13.3,65,19.1,101,Emax (Mu-type opioid receptor [4]; filed as partial agonist): 91%; Emax ([8]; filed as partial agonist): 78%; MPE (Mus musculus [18]): 80%; Activity (Mus musculus [19]): inactive
Cc1cc(O)cc(C)c1C[C@H](N)C(=O)N[C@H](CCCNC(=N)N)C(=O)N[C@H]1Cc2ccccc2CN(CCC(=O)N[C@@H](CCCNC(=N)N)C(=O)N[C@@H](CCCNC(=N)N)C(=O)N2CCC[C@H]2C(=O)N2Cc3ccc(O)cc3C[C@H]2C(=O)N[C@H](C(=O)N[C@@H](CC(C)C)C(=O)O)C(C)(C)C)C1=O (H-[Dmt][dR][X1]RRP[X2][Tle]L-OH),1.67,105,22.4,98,934,67,227,97,399,4710,1.72,4.56,–,1900,74,Ratio Ki (Mu-type opioid receptor [20]): 2; Emax [15]: 20%; Ratio EC50 [21]: 13000
Cc1cc(O)cc(C)c1C[C@H](NC(=O)[C@@H]1CCCN1C(=O)[C@H](CCCNC(=N)N)NC(=O)C[C@H](CCCNC(=N)N)NC(=O)CCN1Cc2ccccc2C[C@H](NC(=O)[C@@H](CCCNC(=N)N)NC(=O)[C@@H](N)Cc2c(C)cc(O)cc2C)C1=O)C(=O)N[C@H](C(=O)N[C@@H](CC(C)C)C(=O)O)C(C)(C)C (H-[Dmt][dR][X1][β3hR]RP[Dmt][Tle]L-OH),1.75,101,27.9,94,1070,68,305,99,158,4,0.003,28.7,46,0.86,114,Activity (Mus musculus [22]): Active; MPE (Mus musculus [23]): >=80%
